Measured values taken from ChEMBL document CHEMBL1138837, “Structure-activity study on the Phe side chain arrangement of endomorphins using conformationally constrained analogues” (J Med Chem, 2004).
pIC50, pKi: −log10 of the molar value. Residues, ends and D or L forms follow the SMILES beside them.

Columns and labels:
Mu-type opioid receptor [1] = biological target: T1, Mu-type opioid receptor (Rattus norvegicus, UniProt P33535); assay: In vitro binding affinity towards Opioid receptor mu 1 in rat brain membranes; format: cell membranes
T1 sequence (P33535 whole entry): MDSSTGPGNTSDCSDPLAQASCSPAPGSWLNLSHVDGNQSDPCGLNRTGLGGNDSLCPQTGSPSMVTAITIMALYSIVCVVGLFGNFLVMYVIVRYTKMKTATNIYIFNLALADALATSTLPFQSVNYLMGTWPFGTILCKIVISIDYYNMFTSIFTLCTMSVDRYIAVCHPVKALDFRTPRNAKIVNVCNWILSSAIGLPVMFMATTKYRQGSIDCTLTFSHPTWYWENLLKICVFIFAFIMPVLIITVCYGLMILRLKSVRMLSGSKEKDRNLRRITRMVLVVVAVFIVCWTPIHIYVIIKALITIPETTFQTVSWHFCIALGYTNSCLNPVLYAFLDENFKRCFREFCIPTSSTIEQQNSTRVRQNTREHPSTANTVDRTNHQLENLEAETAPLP
Method in brief: (§1)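 Wistar rat brain membranes without cerebellum (300–500 µg protein) in 50 mM Tris-HCl, pH 7.4, for competition binding. Incubation was stopped by vacuum filtration on GF/C filters, with two ice-cold buffer washes, then scintillation counting. Nonspecific binding was defined with 10 µM naloxone. Each assay was run in duplicate and repeated at least three times, with nonlinear least-squares fitting.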

Mu-type opioid receptor [2] = biological target: T1, Mu-type opioid receptor; assay: Affinity for Opioid receptor mu 1 in rat brain membranes; format: cell membranes; method in brief: as §1
[3] = Half-life in rat brain homogenate; format: ADME
Method in brief: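 Peptide from a 1 mM stock in 50 mM Tris-HCl, pH 7.4, was incubated at 37 °C with rat brain homogenate (5.4 mg/mL protein). Timed aliquots were acidified with 0.1 M HCl, centrifuged, and analysed by RP-HPLC with UV detection at 216 nm. The rate constant came from ln(A/A0) versus time (at least five points). Half-life assumed pseudo-first-order kinetics, from 3–5 measurements.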

Mu-type opioid receptor [4] = biological target: T1, Mu-type opioid receptor; assay: Displacement of [3H]DAMGO from Opioid receptor mu 1 of rat brain membranes; format: cell membranes, Membrane
Mu-type opioid receptor [5] = biological target: T1, Mu-type opioid receptor; assay: Displacement of [3H]endomorphin-2 from Opioid receptor mu 1 of rat brain membranes; format: cell membranes, Membrane
Rattus norvegicus [6] = species: Rattus norvegicus; assay: In vitro percent maximal stimulation of [35S]GTP-gamma-S, binding by the compound in rat brain membranes; format: functional; conditions: Membrane
Method in brief: (§2)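 Rat brain membranes (about 10 µg protein) with 0.05 nM [35S]GTPγS, 100 µM GDP and compound at 10^-9–10^-5 M, in Tris-EGTA buffer (1 mM EGTA, 3 mM MgCl2, NaCl, pH 7.4), at 30 °C for 60 min. Basal binding was measured without compound; nonspecific binding with 100 µM GTPγS. GF/B filtration was used, with three experiments in triplicate. Stimulation is expressed as percent of specific binding.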

Rattus norvegicus [7] = species: Rattus norvegicus; assay: In vitro effective dose against [35S]GTP-gamma-S, binding to rat brain membranes; format: functional; conditions: Membrane; method in brief: as §2
[8] = biological target: Delta-type opioid receptor (Rattus norvegicus, UniProt P33533); assay: Displacement of [3H]Ile5,6-deltorphin II from opioid receptor delta 1 of rat brain membranes; format: cell membranes, Membrane
Chain of Delta-type opioid receptor (P33533 whole entry): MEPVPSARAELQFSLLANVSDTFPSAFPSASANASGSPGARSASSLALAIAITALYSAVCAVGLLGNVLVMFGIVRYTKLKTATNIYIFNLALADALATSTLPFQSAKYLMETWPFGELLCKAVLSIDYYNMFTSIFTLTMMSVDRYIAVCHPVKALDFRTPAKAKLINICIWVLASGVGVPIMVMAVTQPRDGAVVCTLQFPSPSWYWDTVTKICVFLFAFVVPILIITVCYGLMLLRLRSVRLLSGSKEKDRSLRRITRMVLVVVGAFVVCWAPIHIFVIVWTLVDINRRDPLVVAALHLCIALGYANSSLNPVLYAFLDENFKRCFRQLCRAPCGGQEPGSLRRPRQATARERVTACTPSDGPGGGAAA

Mu-type opioid receptor [9] = biological target: Mu-type opioid receptor (Cavia porcellus, UniProt P97266); assay: Inhibition of Opioid receptor mu 1 of guinea pig ileum; format: tissue-based
Chain of Mu-type opioid receptor (Cavia porcellus, UniProt P97266) (P97266 whole entry): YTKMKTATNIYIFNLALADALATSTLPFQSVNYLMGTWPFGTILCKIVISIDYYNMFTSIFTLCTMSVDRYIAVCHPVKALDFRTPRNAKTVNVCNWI
Method in brief: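 Guinea pig ileum in Krebs solution at 37 °C, initial tension 0.8 g, equilibrated 60 min under electrical stimulation. Electrically evoked contractions were inhibited, using noncumulative dose–response curves, with IC50 from sigmoidal curve fitting.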

Mu-type opioid receptor [10] = biological target: Mu-type opioid receptor (Mus musculus, UniProt P42866); assay: Inhibition of Mu opioid receptor of mouse vas deferens
Chain of Mu-type opioid receptor (Mus musculus, UniProt P42866) (P42866 whole entry): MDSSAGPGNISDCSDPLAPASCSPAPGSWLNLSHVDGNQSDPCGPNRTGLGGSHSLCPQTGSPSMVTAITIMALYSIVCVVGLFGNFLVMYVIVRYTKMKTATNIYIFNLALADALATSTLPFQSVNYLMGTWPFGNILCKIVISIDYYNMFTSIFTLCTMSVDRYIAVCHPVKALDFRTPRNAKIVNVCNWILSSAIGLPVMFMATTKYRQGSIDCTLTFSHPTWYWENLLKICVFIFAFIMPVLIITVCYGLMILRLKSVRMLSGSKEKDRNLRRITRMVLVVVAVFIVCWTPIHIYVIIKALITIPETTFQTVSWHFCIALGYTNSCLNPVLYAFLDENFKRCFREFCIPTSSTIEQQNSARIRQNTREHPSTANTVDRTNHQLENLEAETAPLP
Method in brief: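 Mouse vas deferens in Mg-free Krebs at 31 °C, 0.1 g initial tension, equilibrated 30 min under electrical stimulation. Inhibition of evoked contractions was measured with noncumulative dose–response curves, and IC50 was obtained by sigmoidal fitting.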

| Compound | pIC50 (Mu-type opioid receptor [1]) | pKi (Mu-type opioid receptor [2]) | half-life [3] [min] | pKi (Mu-type opioid receptor [4]) | pKi (Mu-type opioid receptor [5]) | Max stimulation (Rattus norvegicus [6]) [%] | ED50 (Rattus norvegicus [7]) [nM] | pKi [8] | pIC50 (Mu-type opioid receptor [9]) | pIC50 (Mu-type opioid receptor [10]) |
| --- | --- | --- | --- | --- | --- | --- | --- | --- | --- | --- |
| N[C@@H](Cc1ccc(O)cc1)C(=O)N1CCC[C@H]1C(=O)N[C@@H](Cc1ccccc1)C(=O)O (H-Tyr-Pro-Phe-OH) | 6.79 | 7.33 | – | – | – | – | – | – | – | – |
| C[C@@H](c1ccccc1)[C@H](NC(=O)[C@H](Cc1c[nH]c2ccccc12)NC(=O)[C@@H]1CCCN1C(=O)[C@@H](N)Cc1ccc(O)cc1)C(N)=O | – | – | 10.7 | 9.10 | 9.33 | 163 | 114 | – | – | – |
| C[C@@H](c1ccccc1)[C@H](NC(=O)[C@@H]1CCCN1C(=O)[C@@H](N)Cc1ccc(O)cc1)C(=O)N[C@@H](Cc1ccccc1)C(N)=O | – | – | – | – | – | 160 | 1610 | 6.75 | – | – |
| C[C@@H](c1ccccc1)[C@H](NC(=O)[C@H](Cc1ccccc1)NC(=O)[C@@H]1CCCN1C(=O)[C@@H](N)Cc1ccc(O)cc1)C(N)=O | – | – | 16.1 | 8.78 | 9.01 | 148 | 139 | 5.20 | 8.46 | 8.04 |
| C[C@H](c1ccccc1)[C@@H](NC(=O)[C@H](Cc1ccccc1)NC(=O)[C@@H]1CCCN1C(=O)[C@@H](N)Cc1ccc(O)cc1)C(N)=O | – | – | – | 6.60 | 6.90 | 108 | 104 | 5.29 | 6.09 | < 5.00 |
| NC(=O)[C@H](Cc1ccccc1)NC(=O)[C@H](Cc1c[nH]c2ccccc12)NC(=O)[C@@H]1CCCN1C(=O)[C@@H](N)Cc1ccc(O)cc1 [ENDOMORPHIN-1] | – | – | 4.9 | – | – | 237 | 289 | – | – | – |
| C[C@H](c1ccccc1)[C@H](NC(=O)[C@H](Cc1ccccc1)NC(=O)[C@@H]1CCCN1C(=O)[C@@H](N)Cc1ccc(O)cc1)C(N)=O | – | – | – | 7.16 | 7.63 | 132 | 455 | 5.31 | 7.05 | 6.63 |
| NC(=O)[C@H](Cc1ccccc1)NC(=O)[C@H](Cc1ccccc1)NC(=O)[C@@H]1CCCN1C(=O)[C@@H](N)Cc1ccc(O)cc1 [ENDOMORPHIN 2] | – | – | 3.8 | – | – | 213 | – | – | – | – |
| C[C@H](c1ccccc1)[C@@H](NC(=O)[C@@H]1CCCN1C(=O)[C@@H](N)Cc1ccc(O)cc1)C(=O)N[C@@H](Cc1ccccc1)C(N)=O | – | – | – | – | – | 105 | 7.7 | 5.17 | – | – |
| C[C@H](c1ccccc1)[C@H](NC(=O)[C@H](Cc1c[nH]c2ccccc12)NC(=O)[C@@H]1CCCN1C(=O)[C@@H](N)Cc1ccc(O)cc1)C(N)=O | – | – | – | 7.58 | 7.63 | 126 | 209 | – | – | – |
| C[C@H](c1ccccc1)[C@H](NC(=O)[C@@H]1CCCN1C(=O)[C@@H](N)Cc1ccc(O)cc1)C(=O)N[C@@H](Cc1ccccc1)C(N)=O | – | – | – | – | – | 146 | 1800 | < 5.00 | – | – |
| C[C@@H](c1ccccc1)[C@@H](NC(=O)[C@@H]1CCCN1C(=O)[C@@H](N)Cc1ccc(O)cc1)C(=O)N[C@@H](Cc1ccccc1)C(N)=O | – | – | – | – | – | 103 | 53 | < 5.00 | – | – |
| C[C@@H](c1ccccc1)[C@@H](NC(=O)[C@H](Cc1c[nH]c2ccccc12)NC(=O)[C@@H]1CCCN1C(=O)[C@@H](N)Cc1ccc(O)cc1)C(N)=O | – | – | – | 6.97 | 7.33 | 124 | 784 | – | – | – |
| C[C@H](c1ccccc1)[C@@H](NC(=O)[C@H](Cc1c[nH]c2ccccc12)NC(=O)[C@@H]1CCCN1C(=O)[C@@H](N)Cc1ccc(O)cc1)C(N)=O | – | – | – | 7.34 | 7.36 | 114 | 1490 | – | – | – |
| C[C@@H](c1ccccc1)[C@@H](NC(=O)[C@H](Cc1ccccc1)NC(=O)[C@@H]1CCCN1C(=O)[C@@H](N)Cc1ccc(O)cc1)C(N)=O | – | – | – | 6.98 | 7.32 | 115 | 572 | < 5.00 | 6.23 | < 5.00 |
